In assay [1] the target is T1, Renin (Homo sapiens, UniProt P00797).
T1 sequence (P00797 whole entry): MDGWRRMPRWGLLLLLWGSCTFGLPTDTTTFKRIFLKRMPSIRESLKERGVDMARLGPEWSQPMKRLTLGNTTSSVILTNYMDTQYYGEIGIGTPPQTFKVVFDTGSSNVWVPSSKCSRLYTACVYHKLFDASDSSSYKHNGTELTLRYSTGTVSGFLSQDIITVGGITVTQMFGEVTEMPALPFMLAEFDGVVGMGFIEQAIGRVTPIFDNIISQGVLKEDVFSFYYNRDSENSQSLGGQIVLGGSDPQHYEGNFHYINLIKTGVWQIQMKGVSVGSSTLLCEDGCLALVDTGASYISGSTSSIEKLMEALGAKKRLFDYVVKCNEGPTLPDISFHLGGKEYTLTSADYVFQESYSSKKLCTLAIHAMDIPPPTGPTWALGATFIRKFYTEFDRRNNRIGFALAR
The experiment in a line: In vitro inhibition constants using recombinant human renin assay.

A short description of assay [2]: The dissociation constant determined by fluorescence displacement assay. In outline: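 Unlabeled inhibitor (6.6 and 13 nM) then added for 2.5 h more, with fluorescence read before and after each addition. Kd fitted from predicted binding curves or numerical solution, as the mean of three duplicate determinations.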
In assay [3] the target is T1, Renin. As to the kind of experiment: In vitro inhibition of human renin by radio-immuno assay of angiotensin I (ANG I).

Numbered stars: 1 amine (or outer) side, 2 acyl side, 3 side chain; on linkers, the order of the positions; unused ones are H or OH. Square brackets hold non-standard residues; d marks the D form. Peptide text beside a SMILES is read from it. * marks the point of attachment. ξ: configuration not given here. X1 = CC(C)C[C@H](N[*:1])[C@@H](O)C[C@H](C(=O)[*:2])C(C)C; X2 = OC[C@H]1O[C@@H](O)[C@H](N*)[C@H](O)[C@@H]1O; NH(2-picolyl-N-oxide) = [O-][n+]1ccccc1CN*; NMeH = CN[C@@H](Cc1c[nH]cn1)C(=O)O; NHCH2(2-pyridyl) = c1ccc(CN*)nc1; Ile(3ξ) = CCC(C)[C@H](N)C(=O)O; NHC(CH2OH)3 = OCC(CO)(CO)N*; Boc = CC(C)(C)OC(=O)*; CO = O=C([*:1])[*:2]

For ten compounds, Ki, Kd and IC50 results are on record in ChEMBL document CHEMBL1125577, “Determination of dissociation constants of high affinity (pM) human renin inhibitors: application to analogues of ditekiren (U-71,038)” (J Med Chem, 1991).

On to `CC[C@H](C)[C@H](NC(=O)[C@@H](C[C@H](O)[C@H](CC(C)C)NC(=O)[C@H](Cc1c[nH]cn1)NC(=O)[C@@H](Cc1ccccc1)NS(=O)(=O)c1cccc2c(N(C)C)cccc12)C(C)C)C(=O)NCc1ccccn1`, for which the Ki (commonly the equilibrium dissociation constant of an inhibitor or competing ligand from its target) on Renin [1] worked out at 0.043 nM. Binding in assay [2] was put at a Kd of 0.066 nM. In addition, half-maximal inhibition at Renin [3] (IC50) was put at 0.24 nM.
For `CC[C@H](C)[C@H](NC(=O)[C@@H](C[C@H](O)[C@H](CC(C)C)NC(=O)[C@H](Cc1c[nH]cn1)N(C)C(=O)[C@H](Cc1ccccc1)NC(=O)[C@@H]1CCCN1C(=O)OC(C)(C)C)C(C)C)C(=O)NCc1cccc[n+]1[O-]` (Boc-PF[NMeH][X1]I-{NH(2-picolyl-N-oxide)}), binding in assay [2] was put at a Kd of 0.131 nM.
For the compound `CC[C@H](C)[C@H](NC(=O)[C@@H](C[C@H](O)[C@H](CC(C)C)NC(=O)[C@H](Cc1cnc[nH]1)N(C)C(=O)[C@H](Cc1ccccc1)NC(=O)[C@@H]1CCCN1C(=O)OC(C)(C)C)C(C)C)C(=O)NCc1cccc[n+]1[O-]` (Boc-PF[NMeH][X1]I-{NH(2-picolyl-N-oxide)}), the IC50 (as a rule, the concentration that inhibits the measured activity by half) at Renin [3] worked out at 0.33 nM.
For the compound `CC[C@H](C)[C@H](NC(=O)[C@@H](C[C@H](O)[C@H](CC(C)C)NC(=O)[C@H](Cc1c[nH]cn1)N(C)C(=O)[C@H](Cc1ccccc1)NC(=O)[C@@H]1CCCN1C(=O)OC(C)(C)C)C(C)C)C(=O)NC(CO)(CO)CO` (Boc-PF[NMeH][X1]I-{NHC(CH2OH)3}), in assay [2], the affinity, expressed as Kd, was 0.044 nM. Inhibition on Renin [3] was half-maximal at 0.26 nM (IC50).
In the case of `CC[C@H](C)[C@H](NC(=O)[C@@H](C[C@H](O)[C@H](CC(C)C)NC(=O)[C@H](Cc1c[nH]cn1)N(C)C(=O)[C@H](Cc1ccccc1)NC(=O)[C@@H]1CCCN1C(=O)NC(CO)(CO)CO)C(C)C)C(=O)NCc1ccccn1` ({NHC(CH2OH)3-CO}-PF[NMeH][X1]I-{NHCH2(2-pyridyl)}), binding in assay [2] was characterised by a dissociation constant (Kd) of 0.111 nM.
In turn, `CC[C@H](C)[C@H](NC(=O)[C@@H](C[C@H](O)[C@H](CC(C)C)NC(=O)[C@H](Cc1cnc[nH]1)N(C)C(=O)[C@H](Cc1ccccc1)NC(=O)[C@@H]1CCCN1C(=O)NC(CO)(CO)CO)C(C)C)C(=O)NCc1ccccn1` ({NHC(CH2OH)3-CO}-PF[NMeH][X1]I-{NHCH2(2-pyridyl)}) registered an IC50 against Renin [3] of 0.33 nM.
As to `CCC(C)[C@H](NC(=O)[C@@H](C[C@H](O)[C@H](CC(C)C)NC(=O)[C@H](Cc1c[nH]cn1)N(C)C(=O)[C@H](Cc1ccccc1)NC(=O)[C@@H]1CCCN1C(=O)NC(CO)(CO)CO)C(C)C)C(=O)NCc1cccc[n+]1[O-]` (some centres not stated) ({NHC(CH2OH)3-CO}-PF[NMeH][X1][Ile(3ξ)]-{NH(2-picolyl-N-oxide)}), in assay [2], binding was characterised by a dissociation constant (Kd) of 0.033 nM. This lies in the picomolar range.
For `CCC(C)[C@H](NC(=O)[C@@H](C[C@H](O)[C@H](CC(C)C)NC(=O)[C@H](Cc1cnc[nH]1)N(C)C(=O)[C@H](Cc1ccccc1)NC(=O)[C@@H]1CCCN1C(=O)NC(CO)(CO)CO)C(C)C)C(=O)NCc1cccc[n+]1[O-]` (some centres not stated) ({NHC(CH2OH)3-CO}-PF[NMeH][X1][Ile(3ξ)]-{NH(2-picolyl-N-oxide)}), the Ki at Renin [1] worked out at 0.051 nM. On Renin [3], this compound showed an IC50 of 0.58 nM.
As to `CC[C@H](C)[C@H](NC(=O)[C@@H](C[C@H](O)[C@H](CC(C)C)NC(=O)[C@H](Cc1c[nH]cn1)N(C)C(=O)[C@H](Cc1ccccc1)NC(=O)[C@@H]1CCCN1C(=O)N[C@@H]1[C@H](O)[C@H](O)[C@@H](CO)O[C@H]1O)C(C)C)C(=O)NCc1cccc[n+]1[O-]` ({X2-CO}-PF[NMeH][X1]I-{NH(2-picolyl-N-oxide)}), in assay [2], the Kd (commonly the equilibrium constant for the complex coming apart) was determined as 0.434 nM. It took 1.1 nM to reach half-maximal inhibition against Renin [3] (IC50).
For `CC[C@H](C)[C@H](NC(=O)[C@@H](C[C@H](O)[C@H](CC(C)C)NC(=O)[C@H](Cc1c[nH]cn1)N(C)C(=O)[C@H](Cc1ccccc1)NC(=O)[C@@H]1CCCN1C(=O)OC(C)(C)C)C(C)C)C(=O)NCc1ccccn1` [DITEKIREN], the Ki on Renin [1] worked out at 0.04 nM. Binding in assay [2] was put at a Kd of 0.04 nM. On Renin [3], this compound came in with an IC50 of 0.26 nM.
